These results are taken from ChEMBL document CHEMBL3044991, “Synthesis and biological activity of 4-(4,6-disubstituted-pyrimidin-2-yloxy)phenoxy acetates” (2010).

What all share (type): functional
What all share (details): read-out: GI

The subject of experiment [1] is Brassica napus. In words: Herbicidal activity against Brassica napus (oilseed rape) assessed as root growth inhibition at 10 mg/L applied to germinated seeds measured after 65 hr at 28 degC. In short, it runs like this:
(§1)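 Compounds dissolved in DMF with Tween 20 and diluted in distilled water to an emulsion. Germinated seeds, usually 15 per plate, were placed on two filter papers wetted with test solution in a Petri dish. Plates were kept in the dark for 65 h at 28 (±1) ºC. Root lengths of 10 seeds per plate were measured and averaged. Blank was emulsion without compound; quizalofop-P-ethyl served as control.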

Experiment [2] relates to Brassica napus. In words: Herbicidal activity against Brassica napus (oilseed rape) assessed as root growth inhibition at 50 mg/L applied to germinated seeds measured after 65 hr at 28 degC. In short, it runs like this: as §1
For experiment [3], the system named is Digitaria sanguinalis. In words: Herbicidal activity against Digitaria sanguinalis (hairy crabgrass) assessed as root growth inhibition at 100 mg/L applied to germinated seeds measured after 65 hr at 28 degC. In short, it runs like this: as §1
In experiment [4] the test system is Brassica napus. Briefly: Herbicidal activity against Brassica napus (oilseed rape) assessed as root growth inhibition at 100 mg/L applied to germinated seeds measured after 65 hr at 28 degC. The method, boiled down: as §1
Experiment [5] relates to Digitaria sanguinalis. Briefly: Herbicidal activity against Digitaria sanguinalis (hairy crabgrass) assessed as root growth inhibition at 10 mg/L applied to germinated seeds measured after 65 hr at 28 degC. In short, it runs like this:
as §1

In experiment [6] the test system is Digitaria sanguinalis. In words: Herbicidal activity against Digitaria sanguinalis (hairy crabgrass) assessed as root growth inhibition at 50 mg/L applied to germinated seeds measured after 65 hr at 28 degC. In short, it runs like this: as §1

Take `CCCOC(=O)COc1ccc(Oc2nc(OC)cc(OC)n2)cc1`: the inhibition of growth at 10 µg/mL worked out at 10.1% in experiment [1] and 32.5% in experiment [5]. Also, the results for the inhibition of growth at 50 µg/mL in experiment [2] and in experiment [6] were 13.1% and 95.2%, respectively. Besides, the inhibition of growth at 100 µg/mL in experiment [3] came to 100%; in experiment [4], 15.9%.
Regarding `Cc1cc(C)nc(Oc2ccc(OCC(=O)OC(C)C)cc2)n1`, the inhibition of growth at 10 µg/mL in experiment [1] is 9.2%; in experiment [5], 35%. In addition, the results for the inhibition of growth at 50 µg/mL in experiment [2] and in experiment [6] were 14.3% and 95.1%, respectively. In addition, the values for the inhibition of growth at 100 µg/mL in experiment [3] and in experiment [4] were 100% and 26.4%, respectively.
Turning to `CCOC(=O)COc1ccc(Oc2nc(C)cc(C)n2)cc1`, the results for the inhibition of growth at 10 µg/mL in experiment [1] and in experiment [5] were 14.2% and 38.5%, respectively. Also, the values for the inhibition of growth at 50 µg/mL in experiment [2] and in experiment [6] were 32.7% and 98.4%, respectively. Also, the inhibition of growth at 100 µg/mL in experiment [3] was found to be 100%; in experiment [4] it was 58.4%.
Take `CCCOC(=O)COc1ccc(Oc2nc(C)cc(C)n2)cc1`: the inhibition of growth at 10 µg/mL worked out at 12.1% in experiment [1] and 36.9% in experiment [5]. For the same molecule, the inhibition of growth at 50 µg/mL in experiment [2] came out at 33.9%; in experiment [6] it was 97.5%. Moreover, the inhibition of growth at 100 µg/mL in experiment [3] was 100%; in experiment [4], 54.5%.
On to `COC(=O)COc1ccc(Oc2nc(OC)cc(OC)n2)cc1`, for which the inhibition of growth at 10 µg/mL in experiment [1] worked out at 22.9%; in experiment [5], 42.8%. The inhibition of growth at 50 µg/mL in experiment [2] came to 34.4%; in experiment [6] it was 98.5%. The inhibition of growth at 100 µg/mL in experiment [3] worked out at 100%; in experiment [4], 39.8%.
On to `CCCCOC(=O)COc1ccc(Oc2nc(OC)cc(OC)n2)cc1`, for which the inhibition of growth at 10 µg/mL in experiment [1] was found to be 9.5%; in experiment [5], 41.8%. Further, the inhibition of growth at 50 µg/mL turned out to be 13.4% in experiment [2] and 96.9% in experiment [6]. The inhibition of growth at 100 µg/mL came out at 100% in experiment [3] and 28.3% in experiment [4].
Regarding `CCOC(=O)COc1ccc(Oc2nc(OC)cc(OC)n2)cc1`, the inhibition of growth at 10 µg/mL in experiment [1] came to 13.4%; in experiment [5], 39.9%. Further, the values for the inhibition of growth at 50 µg/mL in experiment [2] and in experiment [6] were 31% and 96.2%, respectively. For the same molecule, the inhibition of growth at 100 µg/mL in experiment [3] came out at 100%; in experiment [4], 41.1%.
`CCOC(=O)[C@@H](C)Oc1ccc(Oc2cnc3cc(Cl)ccc3n2)cc1` [QUIZALOFOP-P-ETHYL]: the inhibition of growth at 10 µg/mL is 33.8% in experiment [1] and 63.5% in experiment [5]. The inhibition of growth at 50 µg/mL is 39.2% in experiment [2] and 95.3% in experiment [6]. The inhibition of growth at 100 µg/mL in experiment [3] was found to be 100%; in experiment [4], 51.2%.
Consider `CCCCOC(=O)COc1ccc(Oc2nc(C)cc(C)n2)cc1`, for which the figures for the inhibition of growth at 10 µg/mL in experiment [1] and in experiment [5] were 21.5% and 42.6%, respectively. Besides, the inhibition of growth at 50 µg/mL in experiment [2] stood at 34.2%; in experiment [6], 97.6%. Besides, the inhibition of growth at 100 µg/mL in experiment [3] was 100%; in experiment [4], 50.2%.
In the case of `COc1cc(OC)nc(Oc2ccc(OCC(=O)OC(C)C)cc2)n1`, the inhibition of growth at 10 µg/mL in experiment [1] was found to be 14.6%; in experiment [5], 32.7%. In addition, the inhibition of growth at 50 µg/mL was 21% in experiment [2] and 96.5% in experiment [6]. In addition, the figures for the inhibition of growth at 100 µg/mL in experiment [3] and in experiment [4] were 100% and 25.1%, respectively.
On to `COC(=O)COc1ccc(Oc2nc(C)cc(C)n2)cc1`, for which the inhibition of growth at 10 µg/mL in experiment [1] amounted to 11.9%; in experiment [5] it was 44.7%. Also, the inhibition of growth at 50 µg/mL in experiment [2] was 26.7%; in experiment [6] it was 97.3%. The values for the inhibition of growth at 100 µg/mL in experiment [3] and in experiment [4] were 100% and 44.7%, respectively.
